Data taken from ChEMBL document CHEMBL3407343, “Functionalized tetrahydro-1H-pyrido[4,3-b]indoles: a novel chemotype with Sirtuin 2 inhibitory activity” (Eur J Med Chem, 2015).
pIC50: −log10 of the molar value. ≈ marks a conversion by molar mass, not a printed value. Calls of active or inactive are those of the source. The rule behind the calls is not given here.

Tests used:
[1] = biological target: T1, NAD-dependent protein deacetylase sirtuin-1 (Homo sapiens) (UniProt Q96EB6); assay: Inhibition of human recombinant SIRT1 assessed as deacetylation of N-acetyl lysine residue in p53 (317 to 320) at 10 uM after 30 mins by luciferase-mediated luminescence assay relative to control
T1 sequence (whole entry): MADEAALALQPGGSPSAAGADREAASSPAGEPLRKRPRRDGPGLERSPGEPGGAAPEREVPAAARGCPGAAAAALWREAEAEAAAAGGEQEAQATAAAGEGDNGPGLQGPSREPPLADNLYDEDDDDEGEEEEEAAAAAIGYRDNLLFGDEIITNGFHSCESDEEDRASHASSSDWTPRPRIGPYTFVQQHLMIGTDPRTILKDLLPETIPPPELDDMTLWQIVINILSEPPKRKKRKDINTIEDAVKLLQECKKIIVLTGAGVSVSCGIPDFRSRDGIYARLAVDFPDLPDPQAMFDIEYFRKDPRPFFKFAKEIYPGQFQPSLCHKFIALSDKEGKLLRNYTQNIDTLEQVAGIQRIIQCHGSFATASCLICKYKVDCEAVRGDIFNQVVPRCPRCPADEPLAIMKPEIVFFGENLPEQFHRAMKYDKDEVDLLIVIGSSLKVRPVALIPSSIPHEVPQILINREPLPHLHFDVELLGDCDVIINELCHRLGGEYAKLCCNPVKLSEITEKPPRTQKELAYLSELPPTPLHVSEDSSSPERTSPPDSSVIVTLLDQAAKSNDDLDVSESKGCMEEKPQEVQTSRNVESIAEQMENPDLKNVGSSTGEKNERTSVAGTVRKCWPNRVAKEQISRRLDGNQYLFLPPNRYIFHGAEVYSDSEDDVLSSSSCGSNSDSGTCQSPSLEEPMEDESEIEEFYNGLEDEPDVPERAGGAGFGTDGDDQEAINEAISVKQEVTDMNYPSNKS
Procedure, shortened: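 Recombinant human SIRT1 at 0.1 unit/well, with the enzyme amount chosen from the mid-linear range of a signal-to-noise titration, in Sirt-Glo buffer. Serially diluted inhibitor in DMSO covers a 10^3-fold range, with 2.5% DMSO final. The single-point screen is at a fixed 10 µM. Enzyme and inhibitor were agitated 30 min at 25 °C, then Sirt-Glo reagent added and shaken another 30 min at 25 °C before luminescence was read. Activity is % of the enzyme-only control after blank subtraction. IC50 comes from a sigmoidal fit of % activity against log concentration, run in triplicate across ≥2 independent experiments.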

[2] = biological target: T2, NAD-dependent protein deacetylase sirtuin-1 (Homo sapiens, UniProt Q96EB6); assay: Inhibition of human recombinant SIRT1 assessed as deacetylation of N-acetyl lysine residue in p53 (317 to 320) after 30 mins by luciferase-mediated luminescence assay
T2 sequence (Q96EB6 whole entry): T1 sequence (whole entry)

[3] = biological target: T3, NAD-dependent protein deacetylase sirtuin-2 (Homo sapiens, UniProt Q8IXJ6); assay: Inhibition of human recombinant SIRT2 assessed as deacetylation of N-acetyl lysine residue in p53 (317 to 320) after 30 mins by luciferase-mediated luminescence assay
T3 sequence (Q8IXJ6 whole entry): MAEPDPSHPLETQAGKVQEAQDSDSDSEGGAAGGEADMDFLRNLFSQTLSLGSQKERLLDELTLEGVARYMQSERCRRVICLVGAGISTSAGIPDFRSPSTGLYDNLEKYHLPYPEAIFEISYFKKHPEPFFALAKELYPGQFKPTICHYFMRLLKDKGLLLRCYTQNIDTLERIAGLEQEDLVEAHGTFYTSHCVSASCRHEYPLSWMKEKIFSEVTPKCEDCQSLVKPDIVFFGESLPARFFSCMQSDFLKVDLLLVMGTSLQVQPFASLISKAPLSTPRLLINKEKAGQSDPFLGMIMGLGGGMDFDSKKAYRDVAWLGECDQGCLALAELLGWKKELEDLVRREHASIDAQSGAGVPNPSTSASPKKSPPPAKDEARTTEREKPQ

[4] = species: Homo sapiens; assay: Inhibition of protease (unknown origin) using deacetylated peptide as substrate assessed as luminescence at 10 uM after 30 mins relative to control; set-up: scale not given: the % may be the effect or the level left
Procedure, shortened: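 Counter-screen without sirtuin: compound from DMSO stock diluted in Sirt-Glo buffer, then Sirt-Glo reagent added carrying non-acetylated control peptide. DMSO was 2.5% v/v. Mixed by shaking 30 min at 25 °C, then luminescence read. Result is % of control (peptide plus reagent in vehicle) after subtracting the vehicle-only blank.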

[5] = Self-aggregation of the compound in PBS assessed as derived light scattering count rate at 10 uM at pH 7.4 (reference value: 15.5 +/- 0.4 kilocount/sec); format: physicochemical; details: buffer, pH 7.4, 10 µM
[6] = Self-aggregation of the compound in PBS assessed as derived light scattering count rate at 1 uM at pH 7.4 (reference value: 15.5 +/- 0.4 kilocount/sec); format: physicochemical; details: buffer, pH 7.4, 1 µM
[7] = Solubility of the compound in phosphate buffer at pH 7.4 at 25 degC by turbimetric method; format: physicochemical
Procedure, shortened: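 Turbidimetric solubility. Compound from DMSO stock was added to phosphate buffer pH 7.4 at 1–50 µM final, with 1% v/v DMSO. Plate shaken 30 min at 25 °C and absorbance read at 620 nm. Solubility is assigned to the concentration range where absorbance rises two-fold or more, from 3 separate determinations.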

[8] = species: Homo sapiens; assay: Selectivity ratio of IC50 for human recombinant SIRT1 to IC50 for human recombinant SIRT2
[9] = Self-aggregation of the compound in PBS assessed as derived light scattering count rate at 250 uM at pH 7.4 (reference value: 15.5 +/- 0.4 kilocount/sec); format: physicochemical; details: buffer, pH 7.4, 250 µM
[10] = Self-aggregation activity of the compound in PBS assessed as derived light scattering count rate at 25 uM at pH 7.4 (reference value: 15.5 +/- 0.4 kilocount/sec); format: physicochemical; details: buffer, pH 7.4, 25 µM
[11] = Cytotoxicity against human IMR90 cells assessed as cell viability after 72 hrs by MTS assay; format: cell-based; details: IMR-90, 72 h

Row | Structure (SMILES) | inhibition [1] | pIC50 [2] | pIC50 [3] | Activity [4] | Activity [5] | Activity [6] | further results
1 | CCCCCCCCn1c2c(c3cc(-c4ccc(S(C)(=O)=O)cc4)ccc31)CN(C)CC2 | 12.8% | < 3.60 | 5.22 | 97.8% | 130.7 kC/sec | 17 kC/sec | Ratio IC50 [8]: > 40; solubility kinetic [7]: 3.1 µM (≈ 1.4 µg/mL)
2 | CCCCCCCCn1c2c(c3cc(F)ccc31)CN(C)CC2 | inactive |  |  |  |  |  | 
3 | CCCCCCCCn1c2c(c3cc(F)ccc31)CN(Cc1ccc(O)cc1)CC2 | inactive |  |  |  |  |  | 
4 | O=C(OCc1ccccc1)c1ccccc1 [BENZYL BENZOATE] |  |  |  |  |  |  | Activity [9]: 1148 kC/sec; Activity [10]: 76 kC/sec
5 | CCCCCCCCn1c2c(c3cc(-c4cnc(N)nc4)ccc31)CN(C(N)=O)CC2 | inactive | 4.20 | 4.85 |  |  |  | 
6 | CCCCCCCCn1c2c(c3cc(-c4cnc(N)nc4)ccc31)CN(C(=O)OCC)CC2 | inactive |  |  |  |  |  | 
7 | CCCCCCCCn1c2c(c3cc(-c4cnc(N)nc4)ccc31)CN(C(C)C)CC2 | 15.3% | 4.25 | 4.70 |  | 137 kC/sec | 16.8 kC/sec | 
8 | CCCCCCCCn1c2c(c3cc(-c4cccc(C)c4)ccc31)CN(C(C)C)CC2 | 2.4% | 4.59 | 4.95 | 100% | 558 kC/sec | 27 kC/sec | solubility kinetic [7]: 1.6 µM (≈ 0.667 µg/mL)
9 | CCCCCCCCn1c2c(c3cc(-c4cnc(N)nc4)ccc31)CN(C)CC2 | inactive | < 4.00 | 4.75 | 98.7% | 24 kC/sec | 15.8 kC/sec | 
10 | CCCCCCCCn1c2c(c3cc(-c4ccc(S(C)(=O)=O)cc4)ccc31)CN(C(N)=O)CC2 | 51.8% | 4.55 | 5.40 | 98.6% | 29 kC/sec | 15.6 kC/sec | pIC50 [11]: 4.84; solubility kinetic [7]: 1.6 µM (≈ 0.771 µg/mL)
11 | CCCCCCCCn1c2c(c3cc(-c4cnc(N)nc4)ccc31)CN(S(C)(=O)=O)CC2 | inactive |  |  |  |  |  | 
12 | CCCCCCCCn1c2c(c3cc(-c4cnc(N)nc4)ccc31)CN(CCO)CC2 | inactive |  |  |  |  |  | 
13 | CCCCCCCCn1c2c(c3cc(-c4cccc(C)c4)ccc31)CN(C(=O)OCC)CC2 | inactive |  |  |  |  |  | 
14 | CCCCCCCCn1c2c(c3cc(-c4cnc(N)nc4)ccc31)CN(CC)CC2 | inactive |  |  |  |  |  | 

Second part, led by results:

Row | inhibition [1] | pIC50 [2] | pIC50 [3] | Activity [4] | Activity [5] | Activity [6] | Structure (SMILES) | further results
15 | 2.4% | 4.42 | 4.93 | 96.3% | 137 kC/sec | 16.1 kC/sec | CCCCCCCCn1c2c(c3cc(-c4cnc(N)nc4)ccc31)CNCC2 | solubility kinetic [7]: 6.3 µM (≈ 2.38 µg/mL)
16 | inactive |  | 4.70 | 98.6% |  |  | CCCCn1c2c(c3cc(-c4ccc(S(C)(=O)=O)cc4)ccc31)CNCC2 | 
17 | inactive |  |  |  |  |  | CCCCCCCCn1c2c(c3cc(-c4cccc(C)c4)ccc31)CN(Cc1ccc(O)cc1)CC2 | 
18 | inactive |  | < 4.00 |  |  |  | CCCCn1c2c(c3cc(-c4cnc(N)nc4)ccc31)CNCC2 | 
19 | inactive | < 4.00 | 5.11 | 97.1% | 541 kC/sec | 19 kC/sec | CCCCCCCCn1c2c(c3cc(-c4cccc(C)c4)ccc31)CN(C(N)=O)CC2 | 
20 |  |  | < 3.60 |  |  |  | CN1CCc2[nH]c3ccc(-c4cnc(N)nc4)cc3c2C1 | 
21 | inactive |  |  |  |  |  | CC(C)=CCn1c2c(c3cc(-c4cccc(C)c4)ccc31)CN(Cc1ccc(O)cc1)CC2 | 
22 | 5.1% | 4.70 | 5.00 |  |  |  | CCCCCCCCn1c2c(c3cc(-c4cccc(C)c4)ccc31)CNCC2 | Ratio IC50 [8]: 2
23 | 66.4% | 4.68 | 5.21 | 98.6% | 178 kC/sec | 17.9 kC/sec | CCCCCCCCn1c2c(c3cc(-c4cccc(C)c4)ccc31)CN(C)CC2 | solubility kinetic [7]: 3.1 µM (≈ 1.2 µg/mL)
24 | inactive |  |  |  |  |  | CCCCCCCCn1c2c(c3cc(-c4ccnc(F)c4)ccc31)CN(C(N)=O)CC2 | 
25 | inactive |  | 4.02 |  |  |  | CCCCn1c2c(c3cc(-c4cccc(C)c4)ccc31)CNCC2 | 
26 | < 5% | < 4.00 | 5.09 | 99% | 769 kC/sec | 32 kC/sec | CCCCCCCCn1c2c(c3cc(-c4cccc(C)c4)ccc31)CN(Cc1ccccc1)CC2 | 
27 | 1.1% |  |  |  |  |  | CCCCCCCCn1c2c(c3cc(-c4ccnc(F)c4)ccc31)CNCC2 | 
28 |  |  | 4.00 |  |  |  | Cc1cccc(-c2ccc3[nH]c4c(c3c2)CNCC4)c1 | 
29 |  |  | < 3.60 |  |  |  | CN1CCc2[nH]c3ccc(-c4ccc(S(C)(=O)=O)cc4)cc3c2C1 | 
30 |  |  | 4.08 |  |  |  | Cc1cccc(-c2ccc3[nH]c4c(c3c2)CN(C)CC4)c1 | 
